{"data": "Published values collected from several papers", "sample": "plasma", "route": "oral", "note": "Compare with care: the assays were run in different laboratories."}
{"SMILES": "CO[C@H]1CC[C@H](N2C(=O)CNc3ncc(-c4ccc(C(C)(C)O)nc4)nc32)CC1", "system": "human", "setting": "45 mg, multiple doses, patients", "Cmax": "417 ng/mL"}
{"SMILES": "Cn1cc(-c2ccc(S(=O)(=O)[C@@H]3C[C@@H](C(=O)NC4(C#N)CC4)N(C(=O)C4(C(F)(F)F)CC4)C3)c(C(F)(F)F)c2)cn1", "system": "human", "setting": "300 mg, single dose, fasted, healthy volunteers", "Cmax": "1070 ng/mL"}
{"SMILES": "CC(C)(O)c1ccccc1-c1ccc2[nH]c(/C=C/c3ccc(C(F)(F)F)cc3)nc2c1", "system": "male human", "setting": "60 mg, single dose, fasted, healthy volunteers", "Cmax": "177 ng/mL"}
{"SMILES": "FC(F)(F)c1ccc(CNc2ccc(Cc3c[nH]c4ncc(Cl)cc34)cn2)cn1", "system": "human", "setting": "800 mg, multiple doses, patients", "Cmax": "6780 ng/mL"}
{"SMILES": "CC(C)n1cc(C#N)c2cc(-n3cc(C(=O)O)cn3)ccc21", "system": "human", "setting": "100 mg, single dose, fasted, healthy volunteers", "Cmax": "3520 ng/mL"}
{"SMILES": "COc1ccc([C@@H]2CN(C(=O)[C@@H](O)CO)C[C@@]2(C)[C@@H](C)O)cc1OC1CN(c2ccc(C)cn2)C1", "system": "human", "setting": "0.5 mg, single dose, healthy volunteers", "Cmax": "30 ng/mL"}
{"SMILES": "C[C@@]1(c2cc(NC(=O)c3ccc(C#N)cn3)ccc2F)C=CSC(N)=N1", "system": "human", "setting": "10 mg, single dose", "Cmax": "83.9 ng/mL"}
{"SMILES": "COc1cc(C(=O)NC2CCN(C)CC2)c(F)cc1Nc1ncc(C(F)(F)F)c(Oc2cccc3c2C(=O)N(C)C3)n1", "system": "human", "setting": "50 mg, single dose, patients", "Cmax": "312 nM"}
{"SMILES": "CCc1nc2c(C)cc(N3CCN(CC(=O)N4CC(O)C4)CC3)cn2c1N(C)c1nc(-c2ccc(F)cc2)c(C#N)s1", "system": "human", "setting": "300 mg, single dose, fed, healthy volunteers", "Cmax": "3800 ng/mL"}
{"SMILES": "COCCOc1cnc2ccn([C@H](C)c3nnc4c(F)cc(-c5cnn(C)c5)cn34)c(=O)c2c1", "system": "human", "setting": "400 mg, multiple doses, once daily, patients", "Cmax": "5140 ng/mL"}
{"SMILES": "CCn1c(=O)c(-c2cc(NC(=O)Nc3ccccc3)c(F)cc2Br)cc2cnc(NC)cc21", "system": "human", "setting": "50 mg, single dose, patients", "Cmax": "339 ng/mL"}
